# Rows were chosen to be rich in hits. Some 3% of all compounds tested hit in one or more screens of this group.
# HTR1E antagonist: 5-HT1E receptor antagonists, primary screen, cell-based, HTS; inhibition, % at 6 µM; actives 0.99% (n = 65,000); CHO 5-HT1E Ga15 NFAT-bla reporter, FRET, antagonist; 5-hydroxytryptamine receptor 1E (Homo sapiens), P28566;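 active = inhibition above a set limit, the mean inhibition across every tested compound plus 3 SD, cut at about 29% in these data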;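 also: signal is the 460 over 535 nm emission ratio of beta-lactamase substrate; 0% = agonist plus DMSO wells and 100% = wells without agonist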
# Target sequence (P28566 whole entry, looked up): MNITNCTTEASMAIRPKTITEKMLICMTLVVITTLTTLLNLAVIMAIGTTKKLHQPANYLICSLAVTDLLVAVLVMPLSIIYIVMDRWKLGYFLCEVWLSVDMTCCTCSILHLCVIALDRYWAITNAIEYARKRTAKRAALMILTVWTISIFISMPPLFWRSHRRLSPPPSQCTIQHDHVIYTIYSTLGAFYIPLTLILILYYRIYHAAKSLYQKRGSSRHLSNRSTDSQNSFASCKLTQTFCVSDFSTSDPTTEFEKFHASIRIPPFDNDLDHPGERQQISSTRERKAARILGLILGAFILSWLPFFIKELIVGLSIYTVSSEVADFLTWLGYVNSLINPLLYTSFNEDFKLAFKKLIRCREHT
# 5HT1a ag: human 5-HT1a receptor agonists, primary screen, cell-based, CHO, Ga15 NFAT-bla reporter. CHO 5-HT1a Ga15 NFAT-bla reporter, FRET ratio; 0% basal, 100% maximal reference agonist. activation, % at 10 µM. actives 0.56% (n = 65,000);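 active = activation above the screen-wide mean activation plus 3 SD, cut at about 19% in these data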;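 also: 0% = DMSO wells and 100% = 5-CT at EC100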
# S1P1 ag pot: S1P1 agonists and agonism potentiators, primary screen, cell-based, primary and confirmation screens, CRE-bla reporter. S1P1 CRE-bla cells, forskolin, beta-lactamase FRET, potentiator mode; S1P1 agonist co-added at EC20, 2 nM; 100% = saturating reference agonist, 0% = basal. activation, % at 9.5 µM. actives 0.57% (n = 56,000);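 active = activation above a cutoff set at the mean activation of all tested compounds plus 3 SD, cut at about 54% in these data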;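 also: forskolin at 4 µM as EC80 and the EC20 agonist is SEW2871; 100% = SEW2871 at its EC100 plus forskolin at EC80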
# 5HT1a antag: human 5-HT1a receptor antagonists, primary screen, cell-based, CHO, Ga15 NFAT-bla reporter. 5-hydroxytryptamine receptor 1A (Homo sapiens), P08908. CHO 5-HT1a Ga15 NFAT-bla reporter, antagonist mode. inhibition, % at 10 µM. actives 0.68% (n = 62,000). AID 612, 2007;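 active = inhibition above the mean of all tested compounds plus 3 SD, cut at about 43% in these data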;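 also: receptor stimulated by 5-CT agonist at 100 nM near EC80; beta-lactamase reporter measured by ratiometric fluorescence of a cleavable substrate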
# S1P3 agonist: human S1P3 receptor agonists, primary screen, cell-based, primary and confirmation, NFAT-BLA reporter; Sphingosine 1-phosphate receptor 3 (Homo sapiens), Q99500; S1P3 NFAT-BLA reporter cells, agonism, FRET ratio; relative to 1 µM S1P, basal subtracted; activation, % at 4.5 µM; actives 0.1% (n = 60,000);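 active = activation above the screen-wide mean plus 3 SD, cut at about 4.5% in these data, passing the limit was not always enough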
#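 Material: Human S1P3 NFAT-BLA reporter CHO cells | Incubation: Overnight plating, 4 h compound 37 °C, 2 h substrate RT | Signal: FRET β-lactamase substrate fluorescence, excitation 405 nm, 460/535 nm emission ratio, background-subtracted | Compound: 4.5 µM final, single dose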
# HTR1E agonist: 5-HT1E receptor agonists, primary screen, cell-based, HTS. CHO 5-HT1E Ga15 NFAT-bla reporter, FRET; 0% DMSO wells, 100% control agonist wells. activation, % at 6 µM. 5-hydroxytryptamine receptor 1E (Homo sapiens), P28566. actives 0.69% (n = 65,000);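 active = activation above a set limit, the screen-wide mean activation plus 3 SD, cut at about 8.5% in these data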;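 also: 100% = positive control agonist at 1 µM giving full maximal response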
# Starred values were filed as active, the others as inactive; nt = not tested or not shown.
SMILES,HTR1E antagonist,5HT1a ag,S1P1 ag pot,5HT1a antag,S1P3 agonist,HTR1E agonist
CCOC(=O)N1CCN(C(=O)CSc2nnc(C3COc4ccccc4O3)o2)CC1 (stereo unspecified),8,78*,9,-12,0,0
COc1cc(C2C3=C(Nc4ncnn42)c2ccccc2CC3)cc(OC)c1OC (stereo unspecified),61*,-1,-40,14,-1,0
CCOC(=O)N1CCN(C(=O)C2COc3ccccc3O2)CC1 (stereo unspecified),-2,-1,nt,-2,nt,3
CC1=C(C(=O)OCc2ccc3c(c2)OCO3)C(c2ccc(F)cc2)NC(=O)N1 (stereo unspecified),29*,-3,94*,22,-1,-2
COc1ccc(C(=O)N2CCN(C(=O)c3cc(OC)c(OC)c(OC)c3)CC2)cc1,-10,1,4,-4,0,1
O=C(CCN1CCN(c2ccccc2F)CC1)Nc1ccc2c(c1)OCO2,0,8,-5,84*,0,0
CN=C(NC#N)SCC(=O)c1ccc(Cl)cc1Cl,20,0,82*,3,0,-1
Cc1ccc(NC(=O)c2c(-c3c(F)cccc3Cl)noc2C)cc1F,-10,-2,-25,3,-2,-1
Cc1ccccc1-n1c(SC(C)C(N)=O)nnc1-c1cccnc1 (stereo unspecified),5,0,-24,1,0,27*
CCCc1nc(N)c(C#N)c(N)c1C#N,29*,-2,-96,-9,0,0
CSc1nc2[nH]c3c(c2c2nncn12)CC(C)(C)OC3,11,-2,-11,nt,-3,-1
CCOC(=O)CSc1n[nH]c(-c2ccco2)n1,13,-3,-25,9,-1,0
COc1cccc(Cn2c(N)c(C#N)c3nc4ccccc4nc32)c1OC,33*,8,-54,-11,2,4
Cc1ccc(CNC(=O)C2c3ccccc3C(=O)N3CCc4ccccc4C23)o1 (stereo unspecified),7,-3,24,21,0,-1
Cc1cccc(Nc2nc(-c3ccccn3)cs2)n1,36*,-1,51,45*,-1,0
CCOc1ccccc1NC(=O)C1=C(C)NC(=O)NC1c1cccc(OC)c1OC (stereo unspecified),-6,-4,-14,-2,-2,0
Cc1cc(C(=O)COc2ccc(-c3nnco3)cc2)c(C)n1Cc1ccccc1,3,0,nt,12,nt,0
Cc1ccc(N2C(=O)CC3(CC4C=CC3C4)C2=O)cc1 (stereo unspecified),-3,0,-4,nt,1,0
CCOc1ccc(N2CC(C(=O)Nc3ncccc3C)CC2=O)cc1 (stereo unspecified),13,-1,nt,0,nt,-1
CC1CN(C(=O)CN2C(=O)NC3(CCCCCCC3)C2=O)CC(C)O1 (stereo unspecified),-9,-1,-10,-11,0,20*
COc1cccc2sc(Nc3nnc(-c4ccccc4Cl)o3)nc12,25,-4,-185,64*,0,2
COc1ccc(-n2nnnc2-c2cccc(OC)c2)cc1,35*,-2,-1,20,0,-1
O=C(Oc1ccc(-c2nnco2)cc1)N(c1ccccc1)c1ccccc1,1,-2,nt,3,16*,0
Cc1cc(C(C)(C)C)cc(C)c1CC1=NCCN1,-3,43*,18,nt,-4,89*
Clc1ccc(-n2nnnc2Sc2ncnc3sccc23)cc1,82*,-2,82*,69*,1,0
N=c1n(Cc2ccccc2)c2ccccc2n1CC(O)c1ccco1 (stereo unspecified),0,-4,-1,13,0,0

# From PubChem BioAssay
